Experimental data from different studies.
Each line is one published result; the experiments were not run side by side.

Structure (SMILES)	tested on	test	test system	conditions	measurement	value
CCCCCCCCCCOc1cc2c(O)c(C(=O)OCC)cnc2cc1OCC	CHO	cell growth or viability	–	72 h	IC50	> 100 µM
Cc1cc(C)nc(Nc2ncc(C(=O)NCCc3c(C)[nH]c4ccccc34)cn2)c1	–	chemical stability	simulated intestinal fluid	10 µM, pH 6.8	half-life	197 min
Nc1c2c(nc3c1C(c1cccc([N+](=O)[O-])c1)c1ccc(OS(=O)(=O)c4ccc(F)cc4)cc1O3)CCCC2 (stereo not drawn)	SH-SY5Y	cell growth or viability, MTT	–	25 µM	viability	48.8%
C[C@]12CC[C@H](O)CC1=CC[C@@H]1[C@@H]2CC[C@]2(C)C(n3cnc4ccccc43)=CC[C@@H]12.Cl	–	–	mouse, plasma	oral, 10 mg/kg	AUC(0-t)	26.1 ng·h/mL
COc1cc2c(cc1C(=O)Nc1ccc(C(C)(C)C#N)cc1)CCCCC2	NHDF	cell growth or viability, ATP luminescence	–	24 h	CC50	94 µM
Nc1c2c(nc3c1C(c1ccc(Cl)c(Cl)c1)c1ccc(OCC(=O)c4ccc(Cl)cc4)cc1O3)CCCC2 (stereo not drawn)	SH-SY5Y	cell growth or viability, MTT	–	0.4 µM	viability	89.5%
CCC[C@@](N)(CO)CCc1ccc(OCCCCCC(C)C)cc1	–	–	mouse, plasma	oral, 10 mg/kg	AUC(0-t)	0.227 µM·h
C[C@]12CC[C@H](n3ccnc3)CC1=CC[C@@H]1[C@@H]2CC[C@]2(C)C(n3cnc4ccccc43)=CC[C@@H]12.Cl	–	–	male CD-1 mouse, plasma	oral, 10 mg/kg	bioavailability	> 100%
COc1ccc(S(=O)(=O)Oc2ccc3c(c2)Oc2nc4c(c(N)c2C3c2cccc(OC)c2)CCCC4)cc1 (stereo not drawn)	SH-SY5Y	cell growth or viability, MTT	–	1.6 µM	viability	84.3%
CCCCCn1cc(C(=O)Nc2cccc3ccccc23)c2ccccc21	–	metabolic stability	Sprague-Dawley rat, liver microsomes	1 µM, pH 7.4	half-life	2.21 min
Nc1c2c(nc3c1C(c1ccc(Cl)c(Cl)c1)c1ccc(OCC(=O)c4ccccc4)cc1O3)CCCC2 (stereo not drawn)	SH-SY5Y	cell growth or viability, MTT	–	25 µM	viability	45.9%
O=C(Nc1ccc(Cl)cc1)Nc1cccc(-c2cccc(N3CCCC3)n2)c1	–	metabolic stability	rat, liver microsomes	pH 7.4	half-life	13.4 min
